This is an account of results in ChEMBL document CHEMBL4819066, “Repurposing primaquine as a polyamine conjugate to become an antibiotic adjuvant” (Bioorg Med Chem, 2021).

Structures are written as SMILES. Bounds are passed on as bounds.

Broadly, the MIC is the lowest concentration found to suppress growth. The HC50 is the concentration that lyses half of the red blood cells. The low end stands for more damage to red cells, the high end for less damage to red cells.

In data set [1] the test system is Acinetobacter baumannii. Briefly: Antibacterial activity against Acinetobacter baumannii ATCC 19606 assessed as reduction in microbial growth after 18 hrs by resazurin dye based assay. The class given is functional. As to conditions: ATCC 19606 = CIP 70.34 = JCM 6841; call rule not given here. The method in brief: (§1)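 Bacteria grown overnight at 37 °C in LB, NB or MHB, diluted 40-fold into MHB and grown 1.5-2 h to mid-log phase. Inoculum 5 × 10^5 CFU/mL (final), 2-fold serial dilutions, final range 0.008-32 µg/mL, in duplicate. […] Colistin as positive control, Z'-factor >0.4 for plate QC.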
(In general: Resazurin is reduced to fluorescent resorufin, in cell work by metabolically active cells.)

In data set [2] the test system is Pseudomonas aeruginosa. Put plainly: Potentiation of doxycycline-induced antibacterial activity against Pseudomonas aeruginosa ATCC 27853 assessed as complete reduction in visible microbial growth after 18 hrs in presence of 4.5 uM doxycycline by two fold serial dilution method. It is filed as functional. The method in brief:
(§2)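 Adjuvant test by broth dilution: inoculum 5 × 10^5 CFU in 200 µL MHB. Two-fold serial dilutions of each derivative were given with doxycycline fixed at 2 µg/mL. After 18 h at 37 °C, the value recorded was the lowest adjuvant concentration giving complete absence of visible growth. Three independent repeats.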

For a further data set, the system named is Staphylococcus aureus. Put plainly: Antibacterial activity against methicillin-resistant Staphylococcus aureus ATCC 43300 assessed as reduction in microbial growth after 18 hrs by resazurin dye based assay. The class given is functional. A digest of the protocol:
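Overnight culture at 37 °C, diluted 40-fold in MHB and grown 1.5-2 h to mid-log. Inoculum 5 × 10^5 CFU/mL. Two-fold serial dilutions, final 0.008-32 µg/mL, in duplicate. […] Vancomycin served as the Gram-positive standard.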

The subject of another data set is Cryptococcus neoformans. Put plainly: Antifungal activity against Cryptococcus neoformans ATCC 208821 assessed as reduction in microbial growth after 36 hrs by resazurin dye based assay. The class given is functional. A digest of the protocol: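 Yeast grown 3 days on YPD agar at 30 °C and diluted in YNB broth to 2.5 × 10^3 CFU/mL. Compounds at 0.008-32 µg/mL final, 2-fold dilutions, in duplicate. After 36 h at 35 °C without shaking, resazurin added at 0.006% final for a further 3 h; MIC read as absorbance at OD570-600. Fluconazole as positive control.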

The test system of another data set is HEK293. Briefly: Cytotoxicity against human HEK293 cells assessed as reduction in cell viability measured after 20 hrs by resazurin based Neubauer haemocytometric analysis. As to conditions: hek293, 20 h. The method in brief: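 HEK293 cells plated at 5,000 cells/well in DMEM with 10% FBS onto pre-dispensed compound and incubated 20 h at 37 °C, 5% CO2. Resazurin then added at 100 µM final for 3 h; fluorescence read at ex 560/em 590. Signal normalized to 74 µg/mL tamoxifen (0%) and untreated growth (100%). CC50 obtained from dose-response fit.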

Data set [3] is described as follows: Hemolytic activity in rat RBC incubated for 1 hr by Neubauer haemocytometric analysis. It is filed as ADME, cell-based, Erythrocyte. The following applies: red blood cells (erythrocytes).
The test system of data set [4] is Pseudomonas aeruginosa. Briefly: Antibacterial activity against Pseudomonas aeruginosa ATCC 27853 assessed as reduction in microbial growth after 18 hrs by resazurin dye based assay. The class given is functional. The method in brief: as §1
Another data set concerns L6. Put plainly: Cytotoxicity against rat L6 cells assessed as reduction in cell viability at 0.123 to 90 ug/ml measured after 72 hrs by Alamar blue based inverted microscopy analysis. As to conditions: l6, 72 h, dose 0.123-90 µg/ml. The method in brief:
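Rat skeletal myoblast L6 cells, 4 × 10^4 per well, in RPMI 1640 with L-glutamine and 10% FBS. Seven 3-fold dilutions were tested, 90 to 0.123 µg/mL, for 72 h. Alamar Blue added for 2 h, and fluorescence read at ex 536/em 588 nm. Podophyllotoxin served as reference drug.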

The subject of data set [5] is Klebsiella pneumoniae. Briefly: Antibacterial activity against Klebsiella pneumoniae ATCC 700603 assessed as reduction in microbial growth after 18 hrs by resazurin dye based assay. The class given is functional. The method in brief: as §1
A further data set has as its system Candida albicans. Put plainly: Antifungal activity against Candida albicans ATCC 90028 assessed as reduction in microbial growth after 36 hrs by absorbance at OD530. The following applies: ATCC 90028, 36 h.
Data set [6] concerns Escherichia coli. Put plainly: Antibacterial activity against Escherichia coli ATCC 25922 assessed as reduction in microbial growth after 18 hrs by resazurin dye based assay. The class given is functional. A digest of the protocol:
as §1

Data set [7] has as its system Klebsiella pneumoniae. Briefly: Potentiation of doxycycline-induced antibacterial activity against Klebsiella pneumoniae ATCC 700603 assessed as complete reduction in visible microbial growth after 18 hrs in presence of 4.5 uM doxycycline by two fold serial dilution method. The class given is functional.
Data set [8] deals with Escherichia coli. Briefly: Potentiation of doxycycline-induced antibacterial activity against Escherichia coli ATCC 25922 assessed as complete reduction in visible microbial growth after 18 hrs in presence of 4.5 uM doxycycline by two fold serial dilution method. The class given is functional. The method in brief: as §2
Data set [9] concerns Acinetobacter baumannii. Put plainly: Potentiation of doxycycline-induced antibacterial activity against Acinetobacter baumannii AYE assessed as complete reduction in visible microbial growth after 18 hrs in presence of 4.5 uM doxycycline by two fold serial dilution method. The class given is functional. The method in brief: as §2
Another data set concerns Erythrocyte. Briefly: Hemolytic activity in human Erythrocyte incubated for 1 hr by Neubauer haemocytometric analysis. It is filed as ADME, cell-based. A digest of the protocol:
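Human whole blood washed three times in 0.9% NaCl and resuspended at 0.5 × 10^8 cells/mL (haemocytometer count). Cells added to compound plates, shaken 10 min, then incubated 1 h at 37 °C. After centrifugation at 1,000g for 10 min, supernatant absorbance read at OD405. HC10/HC50 obtained by sigmoidal fit against log concentration.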

Regarding `O=C(CCC(=O)Nc1cccc2cccnc12)NCCCNCCCCCCCCCCNCCCNC(=O)CCC(=O)Nc1cccc2cccnc12.O=C(O)C(F)(F)F.O=C(O)C(F)(F)F`, the MIC was above 33.1 µM in the data set with Acinetobacter baumannii [1]; 100 µM in the data set on Pseudomonas aeruginosa [2]; 33.1 µM in the data set on Staphylococcus aureus; above 33.1 µM in the data set with Cryptococcus neoformans; above 33.1 µM with Pseudomonas aeruginosa [4]; above 33.1 µM with Klebsiella pneumoniae [5]. The MIC with Candida albicans and in the data set with Escherichia coli [6] was above 33.1 µM each time. The Activity result in the data set with HEK293 and in the data set on L6 was “Non-Toxic” throughout. Moreover, the HC50 at 1 h in [3] stood at 30.5 µM.

As for `COc1cc(NC(C)CCCNC(=O)CCC(=O)NCCCNCCCCNCCCNC(=O)CCC(=O)NCCCC(C)Nc2cc(OC)cc3cccnc23)c2ncccc2c1.O=C(O)C(F)(F)F.O=C(O)C(F)(F)F` (stereo not drawn), the MIC was above 200 µM with Klebsiella pneumoniae [7]; above 33.4 µM in the data set with Acinetobacter baumannii [1]; 6.25 µM with Pseudomonas aeruginosa [2]; above 33.4 µM in the data set with Staphylococcus aureus; 50 µM in the data set on Escherichia coli [8]; above 200 µM in the data set on Acinetobacter baumannii [9]. Also, the MIC was 33.4 µM with Cryptococcus neoformans; above 33.4 µM in the data set with Pseudomonas aeruginosa [4]; above 33.4 µM in the data set on Klebsiella pneumoniae [5]; above 33.4 µM with Candida albicans; above 33.4 µM with Escherichia coli [6]. Further, the Activity result with HEK293, with L6 and with Erythrocyte was “Non-Toxic” throughout.

As for `O=C(CCC(=O)Nc1cccc2ncccc12)NCCCNCCCCNCCCNC(=O)CCC(=O)Nc1cccc2ncccc12`, the MIC is above 36.2 µM in the data set with Acinetobacter baumannii [1]; 300 µM in the data set on Pseudomonas aeruginosa [2]; above 36.2 µM with Staphylococcus aureus; above 36.2 µM in the data set with Cryptococcus neoformans; above 36.2 µM with Pseudomonas aeruginosa [4]; above 36.2 µM in the data set on Klebsiella pneumoniae [5]. In addition, the minimum inhibitory concentration (MIC) in the data set on Candida albicans and in the data set on Escherichia coli [6] was above 36.2 µM each time.
